Laboratory results taken from ChEMBL document CHEMBL4811225 (J Med Chem, 2021).
Where a SMILES comes first, the peptide text is derived from it. Bridges are numbered along the chain shown (N, C = ends).

Legend:
[1] = molecular target: Neuronal acetylcholine receptor subunit alpha-6/alpha-3 (Homo sapiens) (UniProt P32297+Q15825); assay: Inhibition of human alpha6beta4 nAChR expressed in Xenopus laevis oocytes assessed as recovery of acethylcholine-evoked currents at 10 uM treated for 10 mins followed by compound washout by two-electrode voltage-clamp method relative to control; format: cell-based; set-up: scale not given: the % may be the effect or the level left; conditions: Oocyte
[2] = molecular target: T1, Nicotinic acetylcholine receptor alpha6/alpha3/beta4 (Rattus norvegicus) (UniProt P04757+P12392+P43143); assay: Inhibition of rat alpha6beta4 nAChR expressed in Xenopus laevis oocytes assessed as recovery of acethylcholine-evoked currents at 10 uM treated for 10 mins followed by compound washout by two-electrode voltage-clamp method relative to control; format: cell-based; set-up: scale not given: the % may be the effect or the level left; conditions: Oocyte
[3] = molecular target: Nicotinic acetylcholine receptor alpha-1/beta-1/delta/epsilon (Homo sapiens, UniProt P02708+P11230+Q04844+Q07001); assay: Inhibition of human alpha1beta1deltaepsilon nAChR expressed in Xenopus laevis oocytes assessed as inhibition of acetylcholine-induced current response by two-electrode voltage-clamp method; format: cell-based, Oocyte
Chain of Nicotinic acetylcholine receptor alpha-1/beta-1/delta/epsilon (P02708 whole entry): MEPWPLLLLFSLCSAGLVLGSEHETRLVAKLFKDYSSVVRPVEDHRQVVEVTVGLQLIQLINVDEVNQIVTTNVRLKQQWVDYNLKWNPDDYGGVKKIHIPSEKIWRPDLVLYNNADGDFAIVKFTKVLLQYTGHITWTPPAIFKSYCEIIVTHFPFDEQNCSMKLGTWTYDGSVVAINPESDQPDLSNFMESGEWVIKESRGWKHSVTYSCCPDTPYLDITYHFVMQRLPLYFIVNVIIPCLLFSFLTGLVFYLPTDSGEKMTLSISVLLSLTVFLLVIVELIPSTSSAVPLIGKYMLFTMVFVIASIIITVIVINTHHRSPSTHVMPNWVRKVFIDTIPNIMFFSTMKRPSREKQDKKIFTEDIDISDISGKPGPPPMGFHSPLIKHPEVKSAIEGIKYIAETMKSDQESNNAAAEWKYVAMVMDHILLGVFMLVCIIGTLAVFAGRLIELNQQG
Chain of Nicotinic acetylcholine receptor alpha-1/beta-1/delta/epsilon (P11230 whole entry): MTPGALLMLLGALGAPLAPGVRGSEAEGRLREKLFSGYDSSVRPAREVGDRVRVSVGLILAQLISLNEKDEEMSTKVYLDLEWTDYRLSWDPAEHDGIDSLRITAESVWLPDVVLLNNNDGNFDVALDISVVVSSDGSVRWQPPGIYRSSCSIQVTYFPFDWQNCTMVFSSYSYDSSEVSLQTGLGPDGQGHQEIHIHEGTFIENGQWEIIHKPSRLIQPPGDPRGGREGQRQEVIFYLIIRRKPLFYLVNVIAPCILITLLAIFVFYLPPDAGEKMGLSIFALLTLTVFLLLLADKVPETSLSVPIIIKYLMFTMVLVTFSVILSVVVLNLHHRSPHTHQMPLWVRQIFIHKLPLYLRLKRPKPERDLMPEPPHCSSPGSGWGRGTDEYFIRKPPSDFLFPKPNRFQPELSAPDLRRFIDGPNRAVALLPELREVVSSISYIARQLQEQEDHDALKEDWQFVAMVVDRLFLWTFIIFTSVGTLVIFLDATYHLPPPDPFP
Chain of Nicotinic acetylcholine receptor alpha-1/beta-1/delta/epsilon (Q07001 whole entry): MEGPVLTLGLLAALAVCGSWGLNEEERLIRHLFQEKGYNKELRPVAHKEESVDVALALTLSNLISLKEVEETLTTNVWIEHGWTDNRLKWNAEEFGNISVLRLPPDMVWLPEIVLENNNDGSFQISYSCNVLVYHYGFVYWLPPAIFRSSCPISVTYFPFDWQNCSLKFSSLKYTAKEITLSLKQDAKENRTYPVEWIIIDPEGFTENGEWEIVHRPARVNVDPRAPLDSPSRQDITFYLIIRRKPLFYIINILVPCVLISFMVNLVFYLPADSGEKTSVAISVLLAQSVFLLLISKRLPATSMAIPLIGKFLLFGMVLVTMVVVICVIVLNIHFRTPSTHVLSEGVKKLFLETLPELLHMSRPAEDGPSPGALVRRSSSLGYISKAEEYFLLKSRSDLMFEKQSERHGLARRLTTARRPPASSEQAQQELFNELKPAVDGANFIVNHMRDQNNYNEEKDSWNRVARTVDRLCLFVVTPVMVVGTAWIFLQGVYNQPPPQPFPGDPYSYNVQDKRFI
Chain of Nicotinic acetylcholine receptor alpha-1/beta-1/delta/epsilon (Q04844 whole entry): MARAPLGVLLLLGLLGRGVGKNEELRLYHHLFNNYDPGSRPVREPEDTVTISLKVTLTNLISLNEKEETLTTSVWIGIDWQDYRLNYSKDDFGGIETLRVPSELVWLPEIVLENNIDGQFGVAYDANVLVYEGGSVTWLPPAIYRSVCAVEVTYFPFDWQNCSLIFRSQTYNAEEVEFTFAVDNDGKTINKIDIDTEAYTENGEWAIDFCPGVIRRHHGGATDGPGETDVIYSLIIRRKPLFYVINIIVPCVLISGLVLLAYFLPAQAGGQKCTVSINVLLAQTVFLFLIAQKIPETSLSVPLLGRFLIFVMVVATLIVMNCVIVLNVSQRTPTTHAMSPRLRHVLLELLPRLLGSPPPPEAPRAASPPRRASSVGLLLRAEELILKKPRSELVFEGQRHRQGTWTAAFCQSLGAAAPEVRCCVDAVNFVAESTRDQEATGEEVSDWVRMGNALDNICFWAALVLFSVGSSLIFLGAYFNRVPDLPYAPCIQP
Outline: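 Stage IV–V X. laevis oocytes nucleus-injected with equal ratios of human α1, β1, δ, ε cDNAs; TEVC 1–5 days after injection. ACh 100 μM, 1 s every 60 s.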

[4] = molecular target: Neuronal acetylcholine receptor; alpha3/beta4 (Homo sapiens, UniProt P30926+P32297); assay: Inhibition of human alpha3beta4 nAChR expressed in Xenopus laevis oocytes assessed as inhibition of acetylcholine-induced current response by two-electrode voltage-clamp method; format: cell-based, Oocyte
Chain of Neuronal acetylcholine receptor; alpha3/beta4 (P30926 whole entry, the tested form may be a part): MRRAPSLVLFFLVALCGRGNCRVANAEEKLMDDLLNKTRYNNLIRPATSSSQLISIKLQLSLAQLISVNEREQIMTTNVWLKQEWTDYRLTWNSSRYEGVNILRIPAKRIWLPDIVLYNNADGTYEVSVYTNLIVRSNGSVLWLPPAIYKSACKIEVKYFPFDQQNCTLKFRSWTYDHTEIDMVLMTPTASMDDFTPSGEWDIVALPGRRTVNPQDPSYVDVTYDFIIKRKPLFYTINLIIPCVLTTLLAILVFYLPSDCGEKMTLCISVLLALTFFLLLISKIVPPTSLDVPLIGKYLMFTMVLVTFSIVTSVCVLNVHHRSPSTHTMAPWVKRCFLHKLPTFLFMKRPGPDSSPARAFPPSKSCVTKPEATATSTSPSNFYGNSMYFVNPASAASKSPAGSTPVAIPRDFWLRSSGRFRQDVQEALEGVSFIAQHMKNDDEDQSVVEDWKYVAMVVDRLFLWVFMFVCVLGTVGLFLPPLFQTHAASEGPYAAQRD
Chain of Neuronal acetylcholine receptor; alpha3/beta4 (P32297 whole entry, the tested form may be a part): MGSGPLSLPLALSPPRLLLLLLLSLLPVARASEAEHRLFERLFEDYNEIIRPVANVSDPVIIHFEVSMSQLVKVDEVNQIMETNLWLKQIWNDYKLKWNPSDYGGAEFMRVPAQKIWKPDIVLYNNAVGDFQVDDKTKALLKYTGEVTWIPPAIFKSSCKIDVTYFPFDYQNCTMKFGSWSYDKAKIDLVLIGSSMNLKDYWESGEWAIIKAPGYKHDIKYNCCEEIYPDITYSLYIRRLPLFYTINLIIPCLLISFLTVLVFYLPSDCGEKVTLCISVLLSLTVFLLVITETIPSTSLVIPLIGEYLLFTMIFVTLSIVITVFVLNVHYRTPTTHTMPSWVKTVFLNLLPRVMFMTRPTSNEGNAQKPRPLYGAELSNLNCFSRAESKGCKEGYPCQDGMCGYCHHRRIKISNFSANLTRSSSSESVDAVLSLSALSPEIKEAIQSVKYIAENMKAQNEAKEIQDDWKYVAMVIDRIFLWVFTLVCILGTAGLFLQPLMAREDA
Outline: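 TEVC on stage IV–V oocytes 1–5 days after equal-ratio cRNA injection (α2β4, α3β4, α4β4, α7). ACh 300 μM, 1 s pulses at 60 s intervals under frog saline perfusion. Peptide perfused to 1 μM, normalized to average of three control responses; higher concentrations by 5 min static bath. IC50 with 95% CI, n oocytes.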

[5] = molecular target: Neuronal acetylcholine receptor subunit alpha-7 (Rattus norvegicus, UniProt Q05941); format: cell-based, Oocyte
[6] = molecular target: Neuronal acetylcholine receptor; alpha9/alpha10 (Homo sapiens, UniProt Q9GZZ6+Q9UGM1); assay: Inhibition of human alpha9alpha10 nAChR expressed in Xenopus laevis oocytes assessed as inhibition of acetylcholine-induced current response by two-electrode voltage-clamp method; format: cell-based, Oocyte
Chain of Neuronal acetylcholine receptor; alpha9/alpha10 (Q9UGM1 whole entry, the tested form may be a part): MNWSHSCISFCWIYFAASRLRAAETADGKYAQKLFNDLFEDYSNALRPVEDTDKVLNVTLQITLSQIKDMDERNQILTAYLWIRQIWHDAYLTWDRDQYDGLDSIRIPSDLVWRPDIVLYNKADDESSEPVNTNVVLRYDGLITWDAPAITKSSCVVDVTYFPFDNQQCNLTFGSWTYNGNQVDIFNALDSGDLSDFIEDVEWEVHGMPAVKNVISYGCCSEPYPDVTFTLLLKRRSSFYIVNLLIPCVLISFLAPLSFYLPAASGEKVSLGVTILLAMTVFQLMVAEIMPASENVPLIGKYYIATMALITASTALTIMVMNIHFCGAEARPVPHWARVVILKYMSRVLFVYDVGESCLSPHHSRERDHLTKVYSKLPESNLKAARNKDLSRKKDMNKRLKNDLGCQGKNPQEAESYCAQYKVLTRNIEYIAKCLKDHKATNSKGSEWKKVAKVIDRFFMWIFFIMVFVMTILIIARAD
Chain of Neuronal acetylcholine receptor; alpha9/alpha10 (Q9GZZ6 whole entry, the tested form may be a part): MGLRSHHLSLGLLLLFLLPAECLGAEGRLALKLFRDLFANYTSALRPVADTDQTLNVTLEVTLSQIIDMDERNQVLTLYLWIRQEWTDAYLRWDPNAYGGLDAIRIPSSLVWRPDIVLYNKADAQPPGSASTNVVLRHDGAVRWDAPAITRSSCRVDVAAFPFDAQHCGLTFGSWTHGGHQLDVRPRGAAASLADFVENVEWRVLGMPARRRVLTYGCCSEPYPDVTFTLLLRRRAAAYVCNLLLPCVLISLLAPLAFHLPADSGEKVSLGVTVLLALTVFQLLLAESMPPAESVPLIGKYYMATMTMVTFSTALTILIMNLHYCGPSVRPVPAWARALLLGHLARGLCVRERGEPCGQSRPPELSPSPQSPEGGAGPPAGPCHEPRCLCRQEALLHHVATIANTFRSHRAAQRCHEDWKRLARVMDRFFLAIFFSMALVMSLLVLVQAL
Outline: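 Two-electrode voltage clamp of stage IV–V oocytes 1–5 days after equal-ratio cRNA injection; ACh 100 μM (β2-containing subtypes, α9α10), 1 s every 60 s in frog saline. Peptide perfused up to 1 μM, responses normalized to mean of three control responses; above 1 μM, 5 min static bath. IC50 with 95% CI; n = oocytes.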

[7] = species on record: Homo sapiens; assay: Selectivity ratio of IC50 for human alpha1beta1deltaepsilon nAChR to IC50 for human alpha6/alpha3beta4 nAChR
Outline: (§1)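 Ratio of each subtype's IC50, from TEVC inhibition of ACh-evoked currents in X. laevis oocytes, to the IC50 at the same species' α6/α3β4 nAChR; IC50 values with 95% CI, n = number of oocytes.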

[8] = species on record: Rattus norvegicus; assay: Selectivity ratio of IC50 for rat alpha2beta2 nAChR to IC50 for rat alpha6/alpha3beta4 nAChR; outline: as §1
[9] = species on record: Homo sapiens; assay: Selectivity ratio of IC50 for human alpha2beta4 nAChR to IC50 for human alpha6/alpha3beta4 nAChR; outline: as §1
[10] = species on record: Homo sapiens; assay: Selectivity ratio of IC50 for human alpha3beta2 nAChR to IC50 for human alpha6/alpha3beta4 nAChR; outline: as §1
[11] = species on record: Rattus norvegicus; assay: Selectivity ratio of IC50 for rat alpha3beta4 nAChR to IC50 for rat alpha6/alpha3beta4 nAChR; outline: as §1
[12] = species on record: Rattus norvegicus; assay: Selectivity ratio of IC50 for rat alpha9alpha10 nAChR to IC50 for rat alpha6/alpha3beta4 nAChR; outline: as §1
[13] = molecular target: Nicotinic acetylcholine receptor alpha-1/beta-1/delta/epsilon (Homo sapiens) (UniProt P02708+P11230+Q07001+Q04844); assay: Inhibition of human alpha1beta1deltaepsilon nAChR expressed in Xenopus laevis oocytes assessed as inhibition of acetylcholine-induced current response at 10 uM by two-electrode voltage-clamp method relative to control; format: cell-based; conditions: Oocyte
Outline: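 Human α1, β1, δ and ε cDNAs injected in equal ratios into the nucleus of stage IV–V X. laevis oocytes; TEVC 1–5 days later. ACh 100 μM, 1 s pulses at 60 s intervals. Peptide 10 μM applied as 5 min static bath; response normalized to ACh response after 5 min bath of control saline; mean ± SD, n = 4.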

[14] = molecular target: Neuronal acetylcholine receptor; alpha2/beta2 (Homo sapiens, UniProt P17787+Q15822); assay: Inhibition of human alpha2beta2 nAChR expressed in Xenopus laevis oocytes assessed as inhibition of acetylcholine-induced current response at 10 uM by two-electrode voltage-clamp method relative to control; format: cell-based; conditions: Oocyte
Outline: (§2)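 Oocytes (stage IV–V) injected with equal-ratio cRNAs of cloned subunits; TEVC 1–5 days post-injection. ACh 100 μM for β2-containing and α9α10 subtypes, 1 s pulses every 60 s. Peptide 10 μM in 5 min static bath; response normalized to ACh response after 5 min control-saline bath; mean ± SD, n = 4.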

[15] = molecular target: Neuronal acetylcholine receptor; alpha2/beta4 (Homo sapiens, UniProt P30926+Q15822); assay: Inhibition of human alpha2beta4 nAChR expressed in Xenopus laevis oocytes assessed as inhibition of acetylcholine-induced current response at 10 uM by two-electrode voltage-clamp method relative to control; format: cell-based; conditions: Oocyte
Outline: (§3)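 Stage IV–V X. laevis oocytes expressing equal-ratio cRNAs of α2β4, α3β4, α4β4 or α7 subunits; TEVC 1–5 days after injection. ACh 300 μM, 1 s at 60 s intervals. 10 μM peptide as 5 min static bath, normalized to ACh response after 5 min bath of control saline; mean ± SD, n = 4.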

[16] = molecular target: Neuronal acetylcholine receptor subunit alpha-7 (Homo sapiens, UniProt P36544); assay: Inhibition of human alpha7 nAChR expressed in Xenopus laevis oocytes assessed as inhibition of acetylcholine-induced current response at 10 uM by two-electrode voltage-clamp method relative to control; format: cell-based; conditions: Oocyte; outline: as §3
Chain of Neuronal acetylcholine receptor subunit alpha-7 (Homo sapiens, UniProt P36544) (P36544 whole entry): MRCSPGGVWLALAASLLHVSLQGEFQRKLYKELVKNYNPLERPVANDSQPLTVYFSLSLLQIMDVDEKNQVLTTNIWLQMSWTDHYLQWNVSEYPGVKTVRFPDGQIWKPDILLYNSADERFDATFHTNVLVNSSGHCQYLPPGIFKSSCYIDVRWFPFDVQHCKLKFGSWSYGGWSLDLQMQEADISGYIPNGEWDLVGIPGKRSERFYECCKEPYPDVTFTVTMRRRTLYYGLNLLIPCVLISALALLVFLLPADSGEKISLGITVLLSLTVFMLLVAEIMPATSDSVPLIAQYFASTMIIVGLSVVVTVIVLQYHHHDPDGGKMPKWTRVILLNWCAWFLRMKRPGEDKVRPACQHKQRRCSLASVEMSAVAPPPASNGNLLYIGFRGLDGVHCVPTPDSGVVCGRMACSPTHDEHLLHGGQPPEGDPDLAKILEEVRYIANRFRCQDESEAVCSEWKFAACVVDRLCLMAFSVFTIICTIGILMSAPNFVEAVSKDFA

[17] = molecular target: Neuronal acetylcholine receptor; alpha4/beta2 (Rattus norvegicus) (UniProt P09483+P12390); assay: Inhibition of rat alpha4beta2 nAChR expressed in Xenopus laevis oocytes assessed as inhibition of acetylcholine-induced current response at 10 uM by two-electrode voltage-clamp method relative to control; format: cell-based; conditions: Oocyte; outline: as §2
[18] = molecular target: Neuronal acetylcholine receptor; alpha4/beta4 (Rattus norvegicus) (UniProt P09483+P12392); assay: Inhibition of rat alpha4beta4 nAChR expressed in Xenopus laevis oocytes assessed as inhibition of acetylcholine-induced current response at 10 uM by two-electrode voltage-clamp method relative to control; format: cell-based; conditions: Oocyte; outline: as §3
[19] = molecular target: Neuronal acetylcholine receptor subunit alpha-7 (Rattus norvegicus) (UniProt Q05941); assay: Inhibition of rat alpha7 nAChR expressed in Xenopus laevis oocytes assessed as inhibition of acetylcholine-induced current response at 10 uM by two-electrode voltage-clamp method relative to control; format: cell-based; conditions: Oocyte; outline: as §3
Chain of Neuronal acetylcholine receptor subunit alpha-7 (Rattus norvegicus) (Q05941 whole entry): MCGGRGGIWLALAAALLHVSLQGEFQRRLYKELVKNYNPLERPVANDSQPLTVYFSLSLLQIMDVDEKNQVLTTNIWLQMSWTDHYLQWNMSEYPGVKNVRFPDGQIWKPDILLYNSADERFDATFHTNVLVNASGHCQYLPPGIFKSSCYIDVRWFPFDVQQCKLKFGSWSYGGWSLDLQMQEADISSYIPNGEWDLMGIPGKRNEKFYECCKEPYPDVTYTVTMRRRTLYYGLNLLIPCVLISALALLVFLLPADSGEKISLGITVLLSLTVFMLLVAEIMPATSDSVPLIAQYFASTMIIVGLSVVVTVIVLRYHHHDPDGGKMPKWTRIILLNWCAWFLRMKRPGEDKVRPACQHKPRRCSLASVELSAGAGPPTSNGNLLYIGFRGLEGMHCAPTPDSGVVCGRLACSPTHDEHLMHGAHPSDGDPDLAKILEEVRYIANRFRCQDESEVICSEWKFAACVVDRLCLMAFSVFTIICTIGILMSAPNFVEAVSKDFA

[20] = molecular target: T1, Nicotinic acetylcholine receptor alpha6/alpha3/beta4 (Rattus norvegicus); conditions: Oocyte

## CC[C@H](C)[C@@H]1NC(=O)[C@H](CCC(=O)O)NC(=O)[C@@H]2CCCN2C(=O)[C@H](Cc2cnc[nH]2)NC(=O)[C@H](CC(N)=O)NC(=O)[C@H](C(C)C)NC(=O)[C@H](CC(N)=O)NC(=O)[C@@H]2CSSC[C@H](NC(=O)CN)C(=O)N[C@@H](CSSC[C@@H](C(N)=O)NC1=O)C(=O)N[C@@H](CO)C(=O)N[C@@H](Cc1cnc[nH]1)C(=O)N1CCC[C@H]1C(=O)N[C@@H](C(C)C)C(=O)N2 (H-GCCSHPVCNVNHPEIC-NH2; disulfide 2-8, 3-16)
[1]
  Activity: 2%
[2]
  Activity: 6%
[3]
  IC50: > 10 µM
[4]
  IC50: 179 nM
[5]
  IC50: > 10 µM
[6]
  IC50: > 10 µM
[7]
  Ratio IC50: > 50000
[8]
  Ratio IC50: > 20000
[9]
  Ratio IC50: > 50000
[10]
  Ratio IC50: > 50000
[11]
  Ratio IC50: 489
[12]
  Ratio IC50: > 20000
[13]
  inhibition: 93%
[14]
  inhibition: 95%
[15]
  inhibition: 84%
[16]
  inhibition: 89%
[17]
  inhibition: 81%
[18]
  inhibition: 81%
[19]
  inhibition: 82%
[20]
  deltalogIC50: -2.4
